From publication PMC2933508 (Cancer research, 2010)
Where a SMILES comes first, the peptide text is derived from it. [ ]: non-standard residue; d: D form. The star is where a group is joined. NH(Colchicin-10-yl) = COc1cc2c(c(OC)c1OC)-c1ccc(N*)c(=O)cc1[C@@H](NC(C)=O)CC2; FITC = O=C1OC2(c3ccc(O)cc3Oc3cc(O)ccc32)c2ccc(NC(=S)*)cc21; hPhe = N[C@@H](CCc1ccccc1)C(=O)O; Cit = NC(=O)NCCC[C@H](N)C(=O)O; βAla = NCCC(=O)O

Assays:
[1] = test system: HT1080 cells (MT1-MMP positive); assay: MTT chemosensitivity assay, HT1080 cells; type: cell-based, human; conditions: in vitro, MTT IC50 ratio
Method in brief: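 HT1080 and MCF7 cells were grown in RPMI 1640 with 10% FBS, 1 mmol/L pyruvate and 2 mmol/L glutamine, at low passage. MTT assay: exposure to test conjugate (2.4 nmol/L–5 μmol/L), free metabolite (0.1 nmol/L–5 μmol/L) or DMSO for 24 or 96 h. Survival was read 96 h post-treatment and IC50 taken from survival curves; mean ± SD of 3 independent experiments.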

[2] = Pharmacokinetics and tissue distribution in HT1080 tumor-bearing mice; type: in vivo, mouse; conditions: ICT2552 10.2 mg kg−1 i.p., 4 h post-administration
Method in brief: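 Mice bearing HT1080 tumours received i.p. test conjugate (150 mg kg⁻¹), free metabolite (10.2 mg kg⁻¹) or vehicle (10% DMSO/Arachis oil). Tumour, blood, liver, kidney, lung, heart and spleen were collected at set times. Plasma (5000 g, 10 min) was diluted 1:5 into methanol; tissues were snap-frozen and homogenized in ice-cold methanol. Supernatants went to LC-MS against agent-free plasma/tissue calibrators; 3 mice per time point.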

HT1080 tumors [3] = assay: Antitumor activity, HT1080 xenograft, single agent; type: in vivo, mouse
Method in brief: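 Female Balb/c nude mice (6–8 wk) carried s.c. HT1080 xenograft fragments (2–3 mm³) and were randomized at ~32 mm³. They got a single i.p. dose of test conjugate (37.5, 50, 62.5 or 75 mg kg⁻¹) or molar-equivalent free metabolite (7.5–15 mg kg⁻¹). Caliper volume ((a²×b)/2, normalized to day 0) and body weight were recorded daily for up to 64 days. Growth delay was the time to tumor-volume doubling relative to control. Mann-Whitney U test.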

[4] = ICT2588 metabolism ex vivo in MCF7 xenograft homogenate; type: in vitro ADME; conditions: human, other tissue homogenate, pH 7.6
Method in brief: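 Supernatants were run at 100 mg tissue per ml with test compound at 20 μmol/L final. Aliquots taken over 120 min were acetonitrile-precipitated and analysed by LC-MS: reverse-phase, 22.5–50% acetonitrile/0.05% TFA gradient over 30 min, parent quantified at 360 nm. Three independent experiments.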

HT1080 tumors [5] = assay: Vascular shutdown and tumor necrosis in HT1080 tumors; type: in vivo, mouse; conditions: 24 h after i.p. ICT2588 150 mg kg−1, HT1080 tumor-bearing mice, mean of 3 mice
Method in brief: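 Mice bearing HT1080 tumours got i.p. test conjugate (150 mg kg⁻¹), free metabolite (10.2 mg kg⁻¹) or vehicle (10% DMSO/Arachis oil). Functional tumour vasculature and hemorrhagic necrosis were assessed 24 h later; mean of 3 mice ± standard error.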

MCF7 = assay: Intracellular fluorescence following treatment; type: cell-based, human; conditions: in vitro

Row | Compound | chemosensitivity of HT1080 cells relative to MCF7 cells [1] | concentration of ICT2552 in plasma [2] | concentration of ICT2552 in tumor versus liver tissue [2] | tumor growth delay (HT1080 tumors [3]; ICT2552 15 mg kg−1 single i.p. dose (equimolar to ICT2588 75 mg kg−1)) [days] | antitumor response compared with ICT2588 at equimolar doses (HT1080 tumors [3]; ICT2552 7.5, 10, 12.5 and 15 mg kg−1 i.p.) | half-life [4] [min] | increase in hemorrhagic necrosis (HT1080 tumors [5]) [fold] | tumor growth delay (HT1080 tumors [3]; ICT2588 75 mg kg−1 single i.p. dose, p<0.01) [days] | loss in mouse bodyweight (maximum) (HT1080 tumors [3]; all doses of ICT2588 used (37.5-75 mg kg−1 i.p.), data not shown) [%] | cell entry / intracellular fluorescence following treatment (MCF7)
1 | COc1cc2c(c(OC)c1OC)-c1ccc(N)c(=O)cc1[C@@H](NC(C)=O)CC2 [ICT2552, azademethylcolchicine] | equally cytotoxic to HT1080 and MCF7 cells | below the level of detection | not significantly different | 1.9 | significantly lower antitumor response | – | – | – | – | –
2 | COc1cc2c(c(OC)c1OC)-c1ccc(NC(=O)[C@H](Cc3ccc(O)cc3)NC(=O)[C@H](CC(C)C)NC(=O)[C@H](Cc3ccc(O)cc3)NC(=O)[C@H](CCc3ccccc3)NC(=O)CNC(=O)[C@H](CCCNC(N)=O)NC(=O)[C@H](CO)NC(=O)[C@H](CCCNC(=N)N)NC(=O)CCNC(=S)Nc3ccc4c(c3)C(=O)OC43c4ccc(O)cc4Oc4cc(O)ccc43)c(=O)cc1[C@@H](NC(C)=O)CC2 [ICT2588] ({FITC-βAla}-RS[Cit]G[hPhe]YLY-{NH(Colchicin-10-yl)}; N-terminus and C-terminus assumed) | at least 10 fold | – | – | – | – | 33.1 | 3 | 4.4 | ≤ 6 | lack of observable intracellular fluorescence
